Test results taken from ChEMBL document CHEMBL1148855, “Synthesis and antibacterial activity of 4,5,6,7-tetrahydro-thieno[3,2-c]pyridine quinolones” (2007).
In brackets after ≈: the same amount, converted by molar mass.

Experiments:
Format in all cases: functional
Staphylococcus aureus [1] = test: Antibacterial activity against Staphylococcus aureus ATCC 33592 by micro-broth dilution method
In short: (§1)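 MIC taken as the lowest concentration giving 90% inhibition of bacterial growth. Determined by microbroth dilution following National Committee (NCCLS) guidance, with each value determined in triplicate.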

Enterococcus faecalis [2] = test: Antibacterial activity against Enterococcus faecalis ATCC 14506 by microbroth dilution method; in short: as §1
Streptococcus pneumoniae = test: Antibacterial activity against penicillin-resistant Streptococcus pneumoniae ATCC 700904 by micro-broth dilution method
In short: (§2)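 Microbroth dilution run per National Committee guidelines; MIC taken as the concentration giving 90% inhibition of bacterial growth. Tested within a broader panel of susceptible and resistant Gram-positive strains. Reported values come from triplicate determinations.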

Escherichia coli = test: Antibacterial activity against Escherichia coli ATCC 25922 by micro-broth dilution method; in short: as §1
Staphylococcus aureus [3] = test: Antibacterial activity against linezolid-resistant Staphylococcus aureus NRS 119 by microbroth dilution method; in short: as §2
Enterococcus faecalis [4] = test: Antibacterial activity against vancomycin-resistant Enterococcus faecalis ATCC 700802 by micro-broth dilution method; in short: as §2
Klebsiella pneumoniae = test: Antibacterial activity against Klebsiella pneumoniae ATCC 10031 by micro-broth dilution method; in short: as §1
Staphylococcus aureus [5] = test: Antibacterial activity against Staphylococcus aureus ATCC 29213 by micro-broth dilution method; in short: as §1
Staphylococcus aureus [6] = test: Antibacterial activity against methicillin-resistant Staphylococcus aureus ATCC 700699 by micro-broth dilution method; in short: as §2
Staphylococcus aureus [7] = test: Antibacterial activity against Staphylococcus aureus ATCC 25923 by micro-broth dilution method; in short: as §1
Bacillus subtilis = test: Antibacterial activity against Bacillus subtilis ATCC 6633 by micro-broth dilution method; in short: as §1
Staphylococcus aureus [8] = test: Antibacterial activity against Staphylococcus aureus ATCC 33591 by micro-broth dilution method; in short: as §1
Pseudomonas aeruginosa = test: Antibacterial activity against Pseudomonas aeruginosa ATCC 27853 by micro-broth dilution method; in short: as §1
[9] = test system: Staphylococcus epidermidis; test: Antibacterial activity against Staphylococcus epidermidis ATCC 12228 by micro-broth dilution method; in short: as §1
Enterococcus faecium = test: Antibacterial activity against vancomycin-resistant Enterococcus faecium ATCC 700221 by microbroth dilution method; in short: as §2
Enterococcus faecalis [10] = test: Antibacterial activity against Enterococcus faecalis ATCC 29212 by micro-broth dilution method; in short: as §1

Row | SMILES | MIC (Staphylococcus aureus [1]) [µg/mL] | MIC (Enterococcus faecalis [2]) [µg/mL] | MIC (Streptococcus pneumoniae) [µg/mL] | MIC (Escherichia coli) [µg/mL] | MIC (Staphylococcus aureus [3]) [µg/mL] | MIC (Enterococcus faecalis [4]) [µg/mL] | MIC (Klebsiella pneumoniae) [µg/mL] | MIC (Staphylococcus aureus [5]) [µg/mL] | MIC (Staphylococcus aureus [6]) [µg/mL] | MIC (Staphylococcus aureus [7]) [µg/mL] | MIC (Bacillus subtilis) [µg/mL] | MIC (Staphylococcus aureus [8]) [µg/mL] | MIC (Pseudomonas aeruginosa) [µg/mL] | MIC [9] [µg/mL] | MIC (Enterococcus faecium) [µg/mL] | MIC (Enterococcus faecalis [10]) [µg/mL]
1 | COc1c(N2CCNC(C)C2)c(F)cc2c(=O)c(C(=O)O)cn(C3CC3)c12 (stereo unspecified) [GATIFLOXACIN] | 4 (≈ 10.7 µM) | 0.5 (≈ 1.33 µM) | ≤ 0.125 | ≤ 0.12 | 4 (≈ 10.7 µM) | 0.5 (≈ 1.33 µM) | ≤ 0.12 | 0.25 (≈ 0.666 µM) | 8 (≈ 21.3 µM) | ≤ 0.125 | ≤ 0.12 | 0.5 (≈ 1.33 µM) | 1 (≈ 2.66 µM) | 0.25 (≈ 0.666 µM) | > 16 | 0.5 (≈ 1.33 µM)
2 | Nc1c(F)c(N2CCc3sccc3C2)c(F)c2c1c(=O)c(C(=O)O)cn2C1CC1 | 4 (≈ 9.58 µM) | > 16 | 2 (≈ 4.79 µM) | 0.25 (≈ 0.599 µM) | > 16 | 16 (≈ 38.3 µM) | 4 (≈ 9.58 µM) | 8 (≈ 19.2 µM) | > 16 | 4 (≈ 9.58 µM) | ≤ 0.12 | 4 (≈ 9.58 µM) | > 16 | 16 (≈ 38.3 µM) | > 16 | > 16
3 | O=C(O)c1cn(C2CC2)c2c(F)c(N3CCc4sccc4C3)c(F)c(F)c2c1=O | 2 (≈ 4.76 µM) | > 16 | 2 (≈ 4.76 µM) | 0.5 (≈ 1.19 µM) | > 16 | 16 (≈ 38.1 µM) | 8 (≈ 19 µM) | 4 (≈ 9.51 µM) | > 16 | 2 (≈ 4.76 µM) | 0.25 (≈ 0.595 µM) | 4 (≈ 9.51 µM) | > 16 | 2 (≈ 4.76 µM) | > 16 | > 16
4 | CC(=O)Nc1c(F)c(N2CCc3sccc3C2)c(F)c2c1c(=O)c(C(=O)O)cn2C1CC1 | – | – | – | > 16 | – | – | > 16 | – | – | – | 1 (≈ 2.18 µM) | > 16 | > 16 | > 16 | – | > 16
5 | COc1c(N2CCc3sccc3C2)c(F)c([N+](=O)[O-])c2c(=O)c(C(=O)O)cn(C3CC3)c12 | – | – | – | 16 (≈ 34.8 µM) | – | – | – | – | – | – | 0.25 (≈ 0.544 µM) | 8 (≈ 17.4 µM) | > 16 | 2 (≈ 4.35 µM) | – | –
6 | COc1c(N2CCc3sc(Br)cc3C2)c(F)cc2c(=O)c(C(=O)O)cn(C3CC3)c12 | 2 (≈ 4.05 µM) | > 16 | 8 (≈ 16.2 µM) | 2 (≈ 4.05 µM) | > 16 | > 16 | 4 (≈ 8.11 µM) | 4 (≈ 8.11 µM) | > 16 | 2 (≈ 4.05 µM) | ≤ 0.12 | 1 (≈ 2.03 µM) | > 16 | ≤ 0.12 | > 16 | 0.5 (≈ 1.01 µM)
7 | O=C(O)c1cn(C2CC2)c2cc(N3CCc4sc(Br)cc4C3)c(F)cc2c1=O | 4 (≈ 8.63 µM) | > 16 | 2 (≈ 4.32 µM) | 1 (≈ 2.16 µM) | > 16 | > 16 | 2 (≈ 4.32 µM) | 4 (≈ 8.63 µM) | > 16 | 0.5 (≈ 1.08 µM) | ≤ 0.12 | 4 (≈ 8.63 µM) | > 16 | 0.5 (≈ 1.08 µM) | – | –
8 | O=C(O)c1cn(C2CC2)c2cc(N3CCc4sccc4C3)c(F)cc2c1=O | 1 (≈ 2.6 µM) | 16 (≈ 41.6 µM) | 0.25 (≈ 0.65 µM) | 0.25 (≈ 0.65 µM) | > 16 | 4 (≈ 10.4 µM) | ≤ 0.12 | 4 (≈ 10.4 µM) | > 16 | 1 (≈ 2.6 µM) | ≤ 0.12 | 4 (≈ 10.4 µM) | > 16 | 8 (≈ 20.8 µM) | > 16 | –
9 | COc1c(N2CCc3sc([N+](=O)[O-])cc3C2)c(F)cc2c(=O)c(C(=O)O)cn(C3CC3)c12 | 8 (≈ 17.4 µM) | > 16 | 0.5 (≈ 1.09 µM) | 0.5 (≈ 1.09 µM) | > 16 | 16 (≈ 34.8 µM) | 0.25 (≈ 0.544 µM) | 4 (≈ 8.71 µM) | 16 (≈ 34.8 µM) | 4 (≈ 8.71 µM) | ≤ 0.12 | ≤ 0.12 | 1 (≈ 2.18 µM) | 4 (≈ 8.71 µM) | > 16 | ≤ 0.12
10 | Nc1c(F)c(N2CCc3sc(Br)cc3C2)c(F)c2c1c(=O)c(C(=O)O)cn2C1CC1 | – | – | – | > 16 | – | – | > 16 | – | – | – | > 16 | – | > 16 | > 16 | – | > 16
11 | COc1c(N2CCc3sccc3C2)c(F)cc2c(=O)c(C(=O)O)cn(C3CC3)c12 | 0.25 (≈ 0.603 µM) | 0.25 (≈ 0.603 µM) | ≤ 0.125 | ≤ 0.12 | > 16 | ≤ 0.125 | 0.25 (≈ 0.603 µM) | ≤ 0.125 | 2 (≈ 4.83 µM) | ≤ 0.125 | ≤ 0.12 | ≤ 0.12 | > 16 | > 16 | 16 (≈ 38.6 µM) | 2 (≈ 4.83 µM)
12 | COc1c(N2CCc3sc(CO)cc3C2)c(F)cc2c(=O)c(C(=O)O)cn(C3CC3)c12 | – | – | ≤ 0.12 | 0.25 (≈ 0.562 µM) | 0.5 (≈ 1.12 µM) | 0.25 (≈ 0.562 µM) | ≤ 0.12 | 2 (≈ 4.5 µM) | 2 (≈ 4.5 µM) | 2 (≈ 4.5 µM) | ≤ 0.12 | 2 (≈ 4.5 µM) | 16 (≈ 36 µM) | > 16 | – | 0.5 (≈ 1.12 µM)
13 | O=C(O)c1cn(C2CC2)c2cc(N3CCNCC3)c(F)cc2c1=O [CIPROFLOXACIN] | 0.5 (≈ 1.51 µM) | 1 (≈ 3.02 µM) | 0.25 (≈ 0.754 µM) | ≤ 0.12 | > 16 | 1 (≈ 3.02 µM) | ≤ 0.12 | 1 (≈ 3.02 µM) | > 16 | 0.25 (≈ 0.754 µM) | ≤ 0.12 | 1 (≈ 3.02 µM) | – | ≤ 0.12 | > 16 | 2 (≈ 6.04 µM)
14 | COc1c(N2CCc3sc(COC(C)=O)cc3C2)c(F)cc2c(=O)c(C(=O)O)cn(C3CC3)c12 | 2 (≈ 4.11 µM) | – | ≤ 0.12 | 0.5 (≈ 1.03 µM) | 2 (≈ 4.11 µM) | 1 (≈ 2.06 µM) | 2 (≈ 4.11 µM) | 4 (≈ 8.22 µM) | 4 (≈ 8.22 µM) | 1 (≈ 2.06 µM) | ≤ 0.12 | 0.25 (≈ 0.514 µM) | > 16 | ≤ 0.12 | – | 0.5 (≈ 1.03 µM)
15 | COc1c(N2CCc3sc(C=O)cc3C2)c(F)cc2c(=O)c(C(=O)O)cn(C3CC3)c12 | ≤ 0.25 | 2 (≈ 4.52 µM) | ≤ 0.12 | 0.25 (≈ 0.565 µM) | ≤ 0.12 | 0.25 (≈ 0.565 µM) | ≤ 0.12 | ≤ 0.125 | 0.5 (≈ 1.13 µM) | ≤ 0.125 | ≤ 0.12 | ≤ 0.12 | 8 (≈ 18.1 µM) | ≤ 0.12 | > 16 | ≤ 0.12
16 | COc1c(N2CCc3sc(C(=O)O)cc3C2)c(F)cc2c(=O)c(C(=O)O)cn(C3CC3)c12 | 0.5 (≈ 1.09 µM) | > 16 | 1 (≈ 2.18 µM) | 8 (≈ 17.4 µM) | > 16 | 16 (≈ 34.9 µM) | 2 (≈ 4.36 µM) | 2 (≈ 4.36 µM) | > 16 | 2 (≈ 4.36 µM) | 0.5 (≈ 1.09 µM) | 2 (≈ 4.36 µM) | > 16 | 1 (≈ 2.18 µM) | > 16 | 8 (≈ 17.4 µM)
17 | C[C@@H]1CN(c2c(F)c(N)c3c(=O)c(C(=O)O)cn(C4CC4)c3c2F)C[C@H](C)N1 [SPARFLOXACIN] | ≤ 0.25 | > 16 | ≤ 0.125 | – | 16 (≈ 40.8 µM) | 1 (≈ 2.55 µM) | ≤ 0.12 | ≤ 0.125 | 8 (≈ 20.4 µM) | ≤ 0.125 | ≤ 0.12 | 16 (≈ 40.8 µM) | 0.25 (≈ 0.637 µM) | 0.25 (≈ 0.637 µM) | 16 (≈ 40.8 µM) | –
